# Source: ChEMBL document CHEMBL2346604, “Synthesis of nordihydroguaiaretic acid derivatives and their bioactivities on S. pombe and K562 cell lines” (Eur J Med Chem, 2013)
# Activity calls are given as the source filed them. The rule behind the calls is not given here.
# Tests used:
# [1] = system: Schizosaccharomyces pombe; assay: Inhibition of growth metabolism of Schizosaccharomyces pombe ACCC 20047 assessed as growth rate constant at 40 mg/L at 32 degC by TAM air microcalorimetry; type: functional
# Method in brief: (§1)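 Cells seeded at 1×10⁶ cells/mL with compound at a range of concentrations. Heat output recorded continuously in a TAM Air isothermal microcalorimeter. Growth rate constant k taken from power-time curves. I = (k0 − kc)/k0 × 100%, and IC50 is the concentration giving I = 50%. n = 3.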
# [2] = system: K562; assay: Inhibitive ratio of growth metabolism of human K562 cells at 6 mg/L at 37 degC by TAM air microcalorimetry (reference value: 0%); type: functional
# Method in brief: (§2)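 K562 cells in supplemented RPMI 1640 (10% FBS) seeded at 1×10⁶ cells/mL with compound at graded concentrations. Heat flow recorded in real time in an eight-channel isothermal microcalorimeter (TAM Air). Rate constant k derived from thermogenic growth curves. Inhibition ratio I = (k0 − kc)/k0 × 100% relative to untreated cells, and IC50 is the concentration at I = 50%. Mean ± S.D., n = 3.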
# [3] = system: K562; assay: Inhibition of growth metabolism of human K562 cells assessed as growth rate constant at 2 mg/L at 37 degC by TAM air microcalorimetry; type: functional; method in brief: as §2
# [4] = system: K562; assay: Induction of apoptosis in human K562 cells assessed as mitochondrial transmembrane potential at 6 mg/L after 24 hrs by Rh123 staining based fluorescence spectrophotometer analysis (reference value: 277.9 +/-1.4%)
# [5] = system: Schizosaccharomyces pombe; assay: Inhibition of growth metabolism of Schizosaccharomyces pombe ACCC 20047 assessed as growth rate constant at 20 mg/L at 32 degC by TAM air microcalorimetry; type: functional; method in brief: as §1
# [6] = system: K562; assay: Inhibitive ratio of growth metabolism of human K562 cells at 4 mg/L at 37 degC by TAM air microcalorimetry (reference value: 0%); type: functional; method in brief: as §2
# [7] = system: Schizosaccharomyces pombe; assay: Inhibition of growth metabolism of Schizosaccharomyces pombe ACCC 20047 assessed as growth rate constant at 80 mg/L at 32 degC by TAM air microcalorimetry; type: functional; method in brief: as §1
# [8] = system: K562; assay: Inhibition of growth metabolism of human K562 cells assessed as growth rate constant at 8 mg/L at 37 degC by TAM air microcalorimetry; type: functional; method in brief: as §2
# [9] = system: K562; assay: Inhibition of growth metabolism of human K562 cells assessed as growth rate constant at 4 mg/L at 37 degC by TAM air microcalorimetry; type: functional; method in brief: as §2
# [10] = system: Schizosaccharomyces pombe; assay: Inhibitive ratio of growth metabolism of Schizosaccharomyces pombe ACCC 20047 at 40 mg/L at 32 degC by TAM air microcalorimetry (reference value: 0%); type: functional; method in brief: as §1
# [11] = system: K562; assay: Induction of apoptosis in human K562 cells assessed as mitochondrial transmembrane potential at 6 mg/L after 18 hrs by Rh123 staining based fluorescence spectrophotometer analysis (reference value: 788.8 +/-1.0%); type: functional
# [12] = system: Schizosaccharomyces pombe; assay: Inhibitive ratio of growth metabolism of Schizosaccharomyces pombe ACCC 20047 at 80 mg/L at 32 degC by TAM air microcalorimetry (reference value: 0%); type: functional; method in brief: as §1
# [13] = system: Schizosaccharomyces pombe; assay: Inhibitive ratio of growth metabolism of Schizosaccharomyces pombe ACCC 20047 at 160 mg/L at 32 degC by TAM air microcalorimetry (reference value: 0%); type: functional; method in brief: as §1
# [14] = system: Schizosaccharomyces pombe; assay: Inhibition of growth metabolism of Schizosaccharomyces pombe ACCC 20047 assessed as growth rate constant at 240 mg/L at 32 degC by TAM air microcalorimetry; type: functional; method in brief: as §1
# [15] = system: K562; assay: Induction of late apoptosis in human K562 cells assessed as cell membrane structural changes, smaller nuclear size, chromatin assembly under nuclear envelope, clear nuclear membrane structure, lipid droplets in cytoplasm, protruded cell surface with red nucleus at 4 to 6 mg/L after 12 to 24 hrs by propidium iodide staining based fluorescence microscopy; type: functional
# Method in brief: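 K562 groups at 0, 4.0 and 6.0 mg/L were held 12, 18 or 24 h at 37 °C in 5% CO2. Cells (1 mL) were collected, washed three times in PBS, stained with propidium iodide for 5 min in the dark and washed. Morphology of membrane, nucleus, chromatin and cytoplasm was scored against untreated controls.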
# [16] = system: Schizosaccharomyces pombe; assay: Inhibitive ratio of growth metabolism of Schizosaccharomyces pombe ACCC 20047 at 320 mg/L at 32 degC by TAM air microcalorimetry (reference value: 0%); type: functional; method in brief: as §1
# [17] = system: K562; assay: Induction of apoptosis in human K562 cells assessed as mitochondrial transmembrane potential at 4 mg/L after 12 hrs by Rh123 staining based fluorescence spectrophotometer analysis (reference value: 668.2 +/-0.8%); type: functional
# [18] = system: Schizosaccharomyces pombe; assay: Inhibitive ratio of growth metabolism of Schizosaccharomyces pombe ACCC 20047 at 20 mg/L at 32 degC by TAM air microcalorimetry (reference value: 0%); type: functional; method in brief: as §1
# [19] = system: Schizosaccharomyces pombe; assay: Inhibitive ratio of growth metabolism of Schizosaccharomyces pombe ACCC 20047 at 380 mg/L at 32 degC by TAM air microcalorimetry (reference value: 0%); type: functional; method in brief: as §1
# [20] = system: Schizosaccharomyces pombe; assay: Inhibition of growth metabolism of Schizosaccharomyces pombe ACCC 20047 assessed as growth rate constant at 160 mg/L at 32 degC by TAM air microcalorimetry; type: functional; method in brief: as §1
# [21] = system: K562; assay: Induction of apoptosis in human K562 cells assessed as mitochondrial transmembrane potential at 4 mg/L after 24 hrs by Rh123 staining based fluorescence spectrophotometer analysis (reference value: 277.9 +/-1.4%); type: functional
# [22] = system: K562; assay: Inhibitive ratio of growth metabolism of human K562 cells at 2 mg/L at 37 degC by TAM air microcalorimetry (reference value: 0%); type: functional; method in brief: as §2
# [23] = system: Schizosaccharomyces pombe; assay: Inhibition of growth metabolism of Schizosaccharomyces pombe ACCC 20047 assessed as growth rate constant at 320 mg/L at 32 degC by TAM air microcalorimetry; type: functional; method in brief: as §1
# [24] = system: K562; assay: Inhibition of growth metabolism of human K562 cells assessed as growth rate constant at 5 mg/L at 37 degC by TAM air microcalorimetry; type: functional; method in brief: as §2
# [25] = system: Schizosaccharomyces pombe; assay: Inhibition of growth metabolism of Schizosaccharomyces pombe ACCC 20047 at 32 degC by TAM air microcalorimetry; type: functional, organism-based; method in brief: as §1
# [26] = system: K562; assay: Inhibition of growth metabolism of human K562 cells at 37 degC by TAM air microcalorimetry; type: functional, cell-based; method in brief: as §2
# [27] = system: Schizosaccharomyces pombe; assay: Inhibition of growth metabolism of Schizosaccharomyces pombe ACCC 20047 assessed as growth rate constant at 380 mg/L at 32 degC by TAM air microcalorimetry; type: functional; method in brief: as §1
# [28] = system: K562; assay: Induction of apoptosis in human K562 cells assessed as mitochondrial transmembrane potential at 4 mg/L after 18 hrs by Rh123 staining based fluorescence spectrophotometer analysis (reference value: 788.8 +/-1.0%); type: functional
# [29] = system: K562; assay: Inhibitive ratio of growth metabolism of human K562 cells at 5 mg/L at 37 degC by TAM air microcalorimetry (reference value: 0%); type: functional; method in brief: as §2
# [30] = system: Schizosaccharomyces pombe; assay: Inhibitive ratio of growth metabolism of Schizosaccharomyces pombe ACCC 20047 at 240 mg/L at 32 degC by TAM air microcalorimetry (reference value: 0%); type: functional; method in brief: as §1
# [31] = system: K562; assay: Inhibitive ratio of growth metabolism of human K562 cells at 3 mg/L at 37 degC by TAM air microcalorimetry (reference value: 0%); type: functional; method in brief: as §2
# [32] = system: K562; assay: Inhibitive ratio of growth metabolism of human K562 cells at 8 mg/L at 37 degC by TAM air microcalorimetry (reference value: 0%); type: functional; method in brief: as §2
# [33] = system: K562; assay: Inhibition of growth metabolism of human K562 cells assessed as growth rate constant at 3 mg/L at 37 degC by TAM air microcalorimetry; type: functional; method in brief: as §2
# [34] = system: K562; assay: Inhibition of growth metabolism of human K562 cells assessed as growth rate constant at 6 mg/L at 37 degC by TAM air microcalorimetry; type: functional; method in brief: as §2
# [35] = system: K562; assay: Induction of apoptosis in human K562 cells assessed as mitochondrial transmembrane potential at 6 mg/L after 12 hrs by Rh123 staining based fluorescence spectrophotometer analysis (reference value: 668.2 +/-0.8%); type: functional
smiles,measurement,setting,value
COc1ccc(C[C@@H](C)[C@@H](C)Cc2ccc(OC)c(OC)c2)cc1OC [TERAMEPROCOL],Activity,[1],0.00407 min⁻¹
same,inhibition at 6 µg/mL,[2],52.9%
same,Activity,[3],4.7239 ×10⁻⁴ /min
same,Activity,[4],170.7%
same,Activity,[5],0.00401 min⁻¹
same,inhibition at 4 µg/mL,[6],5.06%
same,Activity,[7],0.00425 min⁻¹
same,Activity,[8],8.5275 ×10⁻⁵ /min
same,Activity,[9],3.9762 ×10⁻⁴ /min
same,inhibition at 40 µg/mL,[10],8.13%
same,Activity,[11],331.5%
same,inhibition at 80 µg/mL,[12],4.06%
same,inhibition at 160 µg/mL,[13],11.5%
same,Activity,[14],0.00322 min⁻¹
same,Activity,[15],Active
same,inhibition at 320 µg/mL,[16],44.7%
same,Activity,[17],597.2%
same,inhibition at 20 µg/mL,[18],9.48%
same,inhibition at 380 µg/mL,[19],67.7%
same,Activity,[20],0.00392 min⁻¹
same,Activity,[21],168%
same,inhibition at 2 µg/mL,[22],-12.8%
same,Activity,[23],0.00245 min⁻¹
same,Activity,[24],2.7992 ×10⁻⁴ /min
same,IC50,[25],330 µg/mL
same,IC50,[26],5.87 µg/mL
same,Activity,[27],0.00143 min⁻¹
same,Activity,[28],615.3%
same,inhibition at 5 µg/mL,[29],33.2%
same,inhibition at 240 µg/mL,[30],27.3%
same,inhibition at 3 µg/mL,[31],-5.88%
same,inhibition at 8 µg/mL,[32],79.6%
same,Activity,[33],4.4342 ×10⁻⁴ /min
same,Activity,[34],1.9712 ×10⁻⁴ /min
same,Activity,[35],477.8%
